# Assays:
# Format in all cases: functional
# Pseudomonas aeruginosa [1] = experiment: Antimicrobial activity against Pseudomonas aeruginosa isolate 7 obtained from cystic fibrosis patients after 16 to 20 hrs by broth microdilution method
# Outline: (§1)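 CLSI broth microdilution in Mueller-Hinton broth, serial 2-fold antibiotic dilutions. Inoculum about 10^4 cells per well, taken from starter cultures grown to OD600 0.5. MIC was the lowest antibiotic concentration preventing growth after 16 to 20 h at 37°C. Each MIC was determined in triplicate.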
# Pseudomonas aeruginosa [2] = experiment: Antimicrobial activity against ampD, ampDh2, ampDh3 and ampG deficient Pseudomonas aeruginosa PAO1 harboring pUCP24 conferring resistance to gentamycin after 16 to 20 hrs by broth microdilution method; outline: as §1
# Pseudomonas aeruginosa [3] = experiment: Antimicrobial activity against Pseudomonas aeruginosa isolate 1 obtained from cystic fibrosis patients after 16 to 20 hrs by broth microdilution method
# Outline: (§2)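 CLSI broth microdilution: 2-fold serial antibiotic dilutions in Mueller-Hinton broth, inoculated with about 10^4 cells per 100 μl from starter cultures grown to OD600 0.5. MIC is the lowest concentration preventing growth after 16-20 h at 37°C. Triplicate.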
# Pseudomonas aeruginosa [4] = experiment: Antimicrobial activity against ampG deficient Pseudomonas aeruginosa PAO1 after 16 to 20 hrs by broth microdilution method in presence of 120 uM carbonyl cyanide m-chlorophenyl-hydrazone
# Outline: (§3)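 CLSI broth microdilution in Mueller-Hinton broth with serial antibiotic dilutions. CCCP was added from a 10 mM DMSO stock to 120 μM final, then the bacterial culture was added as inoculum (about 10^4 cells from OD600 0.5 starter cultures). MIC was the lowest concentration preventing growth after 16 to 20 h at 37°C, run in triplicate.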
# Pseudomonas aeruginosa [5] = experiment: Antimicrobial activity against ampG deficient Pseudomonas aeruginosa PAK harboring pZY0901 conferring resistance to gentamycin after 16 to 20 hrs by broth microdilution method; outline: as §1
# Pseudomonas aeruginosa [6] = experiment: Antimicrobial activity against ampD, […], ampDh2 deficient Pseudomonas aeruginosa PAO1 after 16 to 20 hrs by broth microdilution method; outline: as §1
# Pseudomonas aeruginosa [7] = experiment: Antimicrobial activity against ampD, ampDh2, ampDh3 and ampGh1 deficient Pseudomonas aeruginosa PAO1 after 16 to 20 hrs by broth microdilution method; outline: as §1
# Pseudomonas aeruginosa [8] = experiment: Antimicrobial activity against Pseudomonas aeruginosa isolate 14 obtained from cystic fibrosis patients after 16 to 20 hrs by broth microdilution method in presence of 120 uM carbonyl cyanide m-chlorophenyl-hydrazone
# Outline: (§4)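 CLSI broth microdilution in Mueller-Hinton broth with CCCP added from a 10 mM DMSO stock to 120 μM final, alongside 2-fold serial antibiotic dilutions. Inoculum from starter cultures grown to OD600 0.5. MIC is the lowest concentration preventing growth after 16-20 h at 37°C. Triplicate.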
# Pseudomonas aeruginosa [9] = experiment: Antimicrobial activity against Pseudomonas aeruginosa isolate 2 obtained from cystic fibrosis patients after 16 to 20 hrs by broth microdilution method in presence of 120 uM carbonyl cyanide m-chlorophenyl-hydrazone; outline: as §3
# Pseudomonas aeruginosa [10] = experiment: Antimicrobial activity against ampG, ampGh1 deficient Pseudomonas aeruginosa PAK after 16 to 20 hrs by broth microdilution method; outline: as §1
# Pseudomonas aeruginosa [11] = experiment: Antimicrobial activity against ampD, ampDh2, ampDh3 and ampG deficient Pseudomonas aeruginosa PAO1 harboring pZY0901 conferring resistance to gentamycin after 16 to 20 hrs by broth microdilution method in presence of 120 uM carbonyl cyanide m-chlorophenyl-hydrazone; outline: as §3
# Pseudomonas aeruginosa [12] = experiment: Antimicrobial activity against Pseudomonas aeruginosa isolate 15 obtained from cystic fibrosis patients after 16 to 20 hrs by broth microdilution method in presence of 120 uM carbonyl cyanide m-chlorophenyl-hydrazone; outline: as §4
# Pseudomonas aeruginosa [13] = experiment: Antimicrobial activity against ampG deficient Pseudomonas aeruginosa PAO1 harboring pUCP24 conferring resistance to gentamycin after 16 to 20 hrs by broth microdilution method in presence of 120 uM carbonyl cyanide m-chlorophenyl-hydrazone; outline: as §3
# Pseudomonas aeruginosa [14] = experiment: Antimicrobial activity against Pseudomonas aeruginosa isolate 10 obtained from cystic fibrosis patients after 16 to 20 hrs by broth microdilution method in presence of 120 uM carbonyl cyanide m-chlorophenyl-hydrazone; outline: as §4
# Pseudomonas aeruginosa [15] = experiment: Antimicrobial activity against Pseudomonas aeruginosa isolate 3 obtained from cystic fibrosis patients after 16 to 20 hrs by broth microdilution method in presence of 120 uM carbonyl cyanide m-chlorophenyl-hydrazone; outline: as §3
# Pseudomonas aeruginosa [16] = experiment: Antimicrobial activity against ampG deficient Pseudomonas aeruginosa PAO1 harboring pZY0901 conferring resistance to gentamycin after 16 to 20 hrs by broth microdilution method in presence of 120 uM carbonyl cyanide m-chlorophenyl-hydrazone; outline: as §3
# Pseudomonas aeruginosa [17] = experiment: Antimicrobial activity against Pseudomonas aeruginosa isolate 2 obtained from cystic fibrosis patients after 16 to 20 hrs by broth microdilution method; outline: as §1
# Pseudomonas aeruginosa [18] = experiment: Antimicrobial activity against ampG deficient Pseudomonas aeruginosa PAO1 after 16 to 20 hrs by broth microdilution method; outline: as §1
# Pseudomonas aeruginosa [19] = experiment: Antimicrobial activity against Pseudomonas aeruginosa isolate 16 obtained from cystic fibrosis patients after 16 to 20 hrs by broth microdilution method; outline: as §2
# Pseudomonas aeruginosa [20] = experiment: Antimicrobial activity against ampGh1 deficient Pseudomonas aeruginosa PAK after 16 to 20 hrs by broth microdilution method; outline: as §1
# Pseudomonas aeruginosa [21] = experiment: Antimicrobial activity against ampD, ampDh2, ampDh3 and ampG deficient Pseudomonas aeruginosa PAO1 harboring pUCP24 conferring resistance to gentamycin after 16 to 20 hrs by broth microdilution method in presence of 120 uM carbonyl cyanide m-chlorophenyl-hydrazone; outline: as §3
# Pseudomonas aeruginosa [22] = experiment: Antimicrobial activity against ampG deficient Pseudomonas aeruginosa PAO1 harboring pZY0901 conferring resistance to gentamycin after 16 to 20 hrs by broth microdilution method; outline: as §1
# Pseudomonas aeruginosa [23] = experiment: Antimicrobial activity against ampG deficient Pseudomonas aeruginosa PAO1 harboring pZY0908 conferring resistance to gentamycin after 16 to 20 hrs by broth microdilution method; outline: as §1
# Pseudomonas aeruginosa [24] = experiment: Antimicrobial activity against Pseudomonas aeruginosa isolate 5 obtained from cystic fibrosis patients after 16 to 20 hrs by broth microdilution method in presence of 120 uM carbonyl cyanide m-chlorophenyl-hydrazone; outline: as §3
# Pseudomonas aeruginosa [25] = experiment: Antimicrobial activity against Pseudomonas aeruginosa isolate 13 obtained from cystic fibrosis patients after 16 to 20 hrs by broth microdilution method; outline: as §2
# Pseudomonas aeruginosa [26] = experiment: Antimicrobial activity against ampD, ampDh2, ampDh3 and ampG deficient Pseudomonas aeruginosa PAO1 after 16 to 20 hrs by broth microdilution method; outline: as §1
# Pseudomonas aeruginosa [27] = experiment: Antimicrobial activity against Pseudomonas aeruginosa isolate 16 obtained from cystic fibrosis patients after 16 to 20 hrs by broth microdilution method in presence of 120 uM carbonyl cyanide m-chlorophenyl-hydrazone; outline: as §4
# Pseudomonas aeruginosa [28] = experiment: Antimicrobial activity against Pseudomonas aeruginosa PAO1 after 16 to 20 hrs by broth microdilution method; outline: as §2
# Pseudomonas aeruginosa [29] = experiment: Antimicrobial activity against ampG deficient Pseudomonas aeruginosa PAK after 16 to 20 hrs by broth microdilution method in presence of 120 uM carbonyl cyanide m-chlorophenyl-hydrazone; outline: as §3
# Pseudomonas aeruginosa [30] = experiment: Antimicrobial activity against Pseudomonas aeruginosa isolate 18 obtained from cystic fibrosis patients after 16 to 20 hrs by broth microdilution method; outline: as §1
# Pseudomonas aeruginosa [31] = experiment: Antimicrobial activity against Pseudomonas aeruginosa isolate 18 obtained from cystic fibrosis patients after 16 to 20 hrs by broth microdilution method in presence of 120 uM carbonyl cyanide m-chlorophenyl-hydrazone; outline: as §3
# Escherichia coli = experiment: Antimicrobial activity against kanamycin resistant Escherichia coli SNO301-1 harboring pEC1C carrying ampC, ampR from Enterobacter cloacae after 16 to 20 hrs by broth microdilution method
# Outline: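 CLSI broth microdilution: serial 2-fold β-lactam dilutions in Mueller-Hinton broth, inoculum about 10^4 cells from starter cultures at OD600 0.5; MIC read as lowest concentration preventing growth after 16 to 20 h at 37°C; triplicate determinations.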
smiles,measurement,setting,value
CC1(C)S[C@@H]2[C@H](NC(=O)[C@H](N)c3ccccc3)C(=O)N2[C@H]1C(=O)O [AMPICILLIN],MIC,Pseudomonas aeruginosa [1],256 µg/mL
same,MIC,Pseudomonas aeruginosa [2],16 µg/mL
same,MIC,Pseudomonas aeruginosa [3],512 µg/mL
same,MIC,Pseudomonas aeruginosa [4],32 µg/mL
same,MIC,Pseudomonas aeruginosa [5],512 µg/mL
same,MIC,Pseudomonas aeruginosa [6],1020 µg/mL
same,MIC,Pseudomonas aeruginosa [7],1020 µg/mL
same,MIC,Pseudomonas aeruginosa [8],8 µg/mL
same,MIC,Pseudomonas aeruginosa [9],256 µg/mL
same,MIC,Pseudomonas aeruginosa [10],32 µg/mL
same,MIC,Pseudomonas aeruginosa [11],32 µg/mL
same,MIC,Pseudomonas aeruginosa [12],8 µg/mL
same,MIC,Pseudomonas aeruginosa [13],32 µg/mL
same,MIC,Pseudomonas aeruginosa [14],8 µg/mL
same,MIC,Pseudomonas aeruginosa [15],64 µg/mL
same,MIC,Pseudomonas aeruginosa [16],512 µg/mL
same,MIC,Pseudomonas aeruginosa [17],256 µg/mL
same,MIC,Pseudomonas aeruginosa [18],32 µg/mL
same,MIC,Pseudomonas aeruginosa [19],16 µg/mL
same,MIC,Pseudomonas aeruginosa [20],512 µg/mL
same,MIC,Pseudomonas aeruginosa [21],16 µg/mL
same,MIC,Pseudomonas aeruginosa [22],1020 µg/mL
same,MIC,Pseudomonas aeruginosa [23],32 µg/mL
same,MIC,Pseudomonas aeruginosa [24],512 µg/mL
same,MIC,Pseudomonas aeruginosa [25],> 1020 µg/mL
same,MIC,Pseudomonas aeruginosa [26],16 µg/mL
same,MIC,Pseudomonas aeruginosa [27],8 µg/mL
same,MIC,Pseudomonas aeruginosa [28],256 µg/mL
same,MIC,Pseudomonas aeruginosa [29],32 µg/mL
same,MIC,Pseudomonas aeruginosa [30],256 µg/mL
same,MIC,Pseudomonas aeruginosa [31],256 µg/mL
same,MIC,Escherichia coli,1020 µg/mL

# — ChEMBL document CHEMBL1687785, “ampG gene of Pseudomonas aeruginosa and its role in β-lactamase expression” (2010)
